Results: ChEMBL document CHEMBL4396927, “Fluorescent Imidazo[1,5-a]pyridinium Salt for a Potential Cancer Therapy Agent” (ACS Med Chem Lett, 2019)
Activity calls are given as the source filed them. The rule behind the calls is not given here.

Legend:
[1] = test system: Enterobacteria phage phiX174; test: Induction of DNA cleavage in supercoiled phiX174 RF I DNA assessed as DNA photo cleavage irradiated with 365 nm UVA-LED light in presence of KI measured up to 60 mins by RE-DYE based agarose gel electrophoresis method
Outline: (§1)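 Supercoiled ΦX174 RF I DNA in TE, with the salt in H2O, was irradiated with UVA-LED for 1, 10, 30, 60 or 180 min. A DNA-only irradiated control was included. Scavenger runs added 1.0 × 10–3 mol L–1 NaN3, KI, DMSO or t-BuOH with 60 min irradiation. Samples were resolved on 0.9% agarose in TAE (40 mmol L–1 Tris-acetate, 1 mmol L–1 EDTA, pH 8.0), and supercoiled (Form I) versus nicked circular (Form II) bands were scored.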

[2] = test system: Enterobacteria phage phiX174; test: Induction of DNA cleavage in supercoiled phiX174 RF I DNA assessed as formation of nicked circular DNA irradiated with 365 nm UVA-LED light under N2 condition measured up to 60 mins by RE-DYE based agarose gel electrophoresis method
HeLa [3] = test: Antiproliferative against human HeLa cells assessed as reduction in cell viability at 0.08 x 10^-4 mol/L to 1.25 x 10^-4 mol/L after 24 hrs by CCK-8 assay; assay type: functional, cell-based
Outline: (§2)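 HeLa viability was read by CCK-8 after 1 h (acute) or 24 h (subacute) incubation with a concentration series of the salt. The top concentration was 2.5 × 10–4 mol L–1, limited by water solubility. IC50 was estimated, not determined.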

[4] = test system: Enterobacteria phage phiX174; test: Induction of DNA cleavage in supercoiled phiX174 RF I DNA assessed as DNA photo cleavage irradiated with 365 nm UVA-LED light in presence of DMSO measured up to 60 mins by RE-DYE based agarose gel electrophoresis method; outline: as §1
HeLa [5] = test: Antiproliferative activity against human HeLa cells assessed as reduction in cell viability by measuring mitochondrial damage at 2.5 x 10^-4 mol/L preincubated for 24 hrs followed by irradiation with 365 nm UVA-LED light after 30 mins by inverted microscopic analysis; assay type: functional, cell-based
[6] = test system: Enterobacteria phage phiX174; test: Induction of DNA cleavage in supercoiled phiX174 RF I DNA assessed as DNA photo cleavage irradiated with 365 nm UVA-LED light in presence of NaN3 measured up to 60 mins by RE-DYE based agarose gel electrophoresis method; outline: as §1
HeLa [7] = test: Induction of mitochondrial depolarization in human HeLa cells assessed at 2.5 x 10^-4 mol/L preincubated for 24 hrs followed by irradiation with 365 nm UVA-LED for 30 mins by JC-1 staining based inverted microscopic analysis; assay type: functional, cell-based
Outline: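 Mitochondrial membrane potential was assessed by JC-1 in HeLa cells with or without the salt after UVA-LED irradiation for 0, 30 or 60 min. FCCP served as the depolarization positive control. Imaging used WIY and WU filters plus bright field.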

[8] = test system: Enterobacteria phage phiX174; test: Induction of DNA cleavage in supercoiled phiX174 RF I DNA assessed as cleavage of supercoiled DNA in presence of UVA-LED irradiation with 365 nm light after 60 mins by RE-DYE based agarose gel electrophoresis method relative to control; outline: as §1
HeLa [9] = test: Photocytotoxicity against human HeLa cells assessed as reduction in cell viability at 2.5 x 10^-4 mol/L preincubated for 24 hrs followed by irradiation with 365 nm UVA-LED light after 60 mins by CCK-8 assay; assay type: functional, cell-based
Outline: (§3)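 Salt-stained HeLa cells were irradiated with UVA-LED for 10, 30 or 60 min. Viability was read immediately after irradiation, or after a further 24 h at 37 °C in the dark. Irradiated cells without salt served as control.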

HeLa [10] = test: Photocytotoxicity against human HeLa cells assessed as reduction in cell viability at 2.5 x 10^-4 mol/L preincubated for 24 hrs followed by irradiation with 365 nm UVA-LED light after 10 mins by CCK-8 assay; assay type: functional, cell-based; outline: as §3
[11] = Drug distribution in human HeLa cells cytoplasm assessed as decrease in dot shaped cyan signals at 2.5 x 10^-4 mol/L after 24 hrs in presence of endocytosis marker Alexa Fluor 594-conjugated dextran followed by irradiation with 365 nm UVA-LED for 10 to 30 mins by fluorescence based inverted microscopic analysis; conditions: 250 µM
HeLa [12] = test: Photocytotoxicity against human HeLa cells assessed as reduction in cell viability at 2.5 x 10^-4 mol/L preincubated for 24 hrs followed by irradiation with 365 nm UVA-LED light after 30 mins by CCK-8 assay; assay type: functional, cell-based; outline: as §3
HeLa [13] = test: Antiproliferative against human HeLa cells assessed as reduction in cell viability at 2.5 x 10^-4 mol/L after 24 hrs by CCK-8 assay; assay type: functional, cell-based; outline: as §2
[14] = Drug distribution in human HeLa cells cytoplasm assessed as increase in super oxide anion level at 2.5 x 10^-4 mol/L preincubated for 24 hrs followed by irradiation with 365 nm UVA-LED light measured at 5 mins interval for 30 mins by MitoROS stress marker based laser confocal microscopic analysis; assay type: ADME, subcellular; conditions: 0.5 h, 250 µM
Outline: (§4)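 Live HeLa cells, with or without the salt, were loaded with OxiORANGE (hydroxyl radical) or MitoROS 580 (superoxide) and imaged during UV irradiation for 30 min. Blue fluorescence was taken through a DAPI filter and red through a TRITC filter. Intensities were quantified at endosomal positions, in cytoplasm and for the red probe.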

[15] = test system: Enterobacteria phage phiX174; test: Induction of DNA cleavage in supercoiled phiX174 RF I DNA assessed as DNA photo cleavage irradiated with 365 nm UVA-LED light in presence of t-BuOH measured up to 60 mins by RE-DYE based agarose gel electrophoresis method; outline: as §1
HeLa [16] = test: Antiproliferative against human HeLa cells assessed as reduction in cell viability after 24 hrs by CCK-8 assay; assay type: functional, cell-based; outline: as §2
HeLa [17] = test: Photocytotoxicity against human HeLa cells assessed as reduction in cell viability at 2.5 x 10^-4 mol/L preincubated for 24 hrs followed by irradiation with 365 nm UVA-LED light for 60 mins and measured after 24 hrs by CCK-8 assay; assay type: functional, cell-based; outline: as §3
[18] = Drug localization in human HeLa cells mitochondria at 2.5 x 10^-4 mol/L incubated for 24 hrs by Mitotracker Red staining based inverted microscopic analysis; assay type: ADME; conditions: 250 µM
Outline: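 HeLa cells were stained with the salt and a mitochondrial marker, either without UVA-LED or with marker incubation after 30 min of UVA-LED irradiation. Overlap of cyan and red fluorescence was assessed.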

HeLa [19] = test: Induction of mitochondrial depolarization in human HeLa cells assessed at 2.5 x 10^-4 mol/L preincubated for 24 hrs followed by irradiation with 365 nm UVA-LED for 30 mins under hypoxic conditions by JC-1 staining based inverted microscopic analysis; assay type: functional, cell-based
Outline: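 The JC-1 mitochondrial membrane potential assay was run on salt-stained HeLa cells under UVA-LED irradiation in hypoxic conditions.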

[20] = test system: Enterobacteria phage phiX174; test: Induction of DNA cleavage in supercoiled phiX174 RF I DNA assessed as formation of nicked circular DNA in presence of UVA-LED irradiation with 365 nm light after 10 mins by RE-DYE based agarose gel electrophoresis method; outline: as §1
[21] = Drug localization in endosomes of human HeLa cells assessed as co-localization of compound with endosome at 2.5 x 10^-4 mol/L after 24 hrs in presence of endocytosis marker Alexa Fluor 594-conjugated dextran by fluorescence based inverted microscopic analysis; assay type: ADME, subcellular; conditions: 250 µM
Outline: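 HeLa cells were co-incubated with the salt and an endocytosis marker at 37 °C, 5% CO2, for 24 h. Imaging used bright field, cyan fluorescence through a WU filter and red marker fluorescence through a WIY filter, and the images were merged to assess colocalization.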

[22] = Drug distribution in human HeLa cell cytoplasm assessed as increase in hydroxyl radical at 2.5 x 10^-4 mol/L preincubated for 24 hrs followed by irradiation with 365 nm UVA-LED light measured at 5 mins interval for 30 mins by OxiORANGE stress marker based laser confocal microscopic analysis; assay type: ADME, subcellular; conditions: 0.5 h, 250 µM; outline: as §4

Activity [1]: Active
Activity [2]: Active
Activity [4]: Active
Activity [6]: Active
Activity [8]: 100%
Drug uptake [11]: Active
Drug uptake [14]: Active
Activity [15]: Active
IC50 (HeLa [16]): Nd(Insoluble)
Drug uptake [18]: Not Active
Activity [20]: Active
Drug uptake [21]: Active
Drug uptake [22]: Active
SMILES: C[n+]1c(-c2ccccc2)c2ccccn2c1-c1n2ccccc2c(-c2ccccc2)[n+]1C.[I-].[I-]
Activity (HeLa [3]): inactive
Activity (HeLa [5]): Active
Activity (HeLa [7]): Active
Activity (HeLa [9]): Active
Activity (HeLa [10]): inactive
Activity (HeLa [12]): Active
Activity (HeLa [13]): Active
Activity (HeLa [17]): Active
Activity (HeLa [19]): inactive
